Hits are enriched below; roughly 4.3% of the tested compounds scored in any of these assays.
OX1R antag-1: blocks the human orexin 1 receptor; OX1R-expressing cells, FRET antagonist read-out; inhibition, % at 6.6 µM; 330,000 compounds, 1.8% hits; O43613; AID 485270; in the data active = inhibition mostly above about 38%, no sharp cut-off; inactive = mostly below about 40%;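 note: 0% = agonist challenge alone and 100% = reference antagonist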
TAAR1 antagonist: antagonists of human TAAR1 | Q96RJ0 | CHO RD-HGA16 TAAR1, Fluo-8 calcium fluorescence, antagonist | inhibition, % at 3 µM | 360,000 compounds, 1.5% hits;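 active = inhibition above a per-plate cutoff, the mean inhibition of test compounds on that plate plus 3 SD, cut at about 49% in these data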;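 note: 0% = DMSO plus EC80 beta-PEA response and 100% = DMSO alone without agonist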
Target sequence (Q96RJ0 whole entry, looked up): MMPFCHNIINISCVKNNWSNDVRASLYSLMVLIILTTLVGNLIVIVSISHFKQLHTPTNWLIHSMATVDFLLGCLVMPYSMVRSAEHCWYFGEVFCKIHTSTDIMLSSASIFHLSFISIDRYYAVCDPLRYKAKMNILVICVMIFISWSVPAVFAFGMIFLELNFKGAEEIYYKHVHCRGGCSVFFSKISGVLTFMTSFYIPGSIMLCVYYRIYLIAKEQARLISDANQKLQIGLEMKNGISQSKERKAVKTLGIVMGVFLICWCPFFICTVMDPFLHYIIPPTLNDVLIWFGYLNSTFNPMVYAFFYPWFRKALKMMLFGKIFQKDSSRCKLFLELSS
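Material: RD-HGA16 CHO cells with stable hTAAR1 and Gα16; Dosing: single nominal final test compound concentration of 3 µM; Schedule: seeding 17-24 h prior, 75-min 37 °C, 30-min RT dye loading; Detection: kinetic Fluo-8 calcium fluorescence measurement; Measure: % inhibition from peak post-agonist over basal fluorescence ratio; Benchmarks: vehicle and agonist controls.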
CHO parental Ca: counter-screen: ATP calcium response change in parental CHO cells; parental CHO-K1, ATP-induced calcium, Fluo-8 fluorescence; inhibition, % at 5.6 µM; 330,000 compounds, 0.63% hits;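 active = inhibition above that plate's mean sample inhibition plus 3 SD, cut at about 26% in these data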;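 note: 0% = ATP-challenged DMSO wells and 100% = DMSO wells without ATP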
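Assay system: parental CHO cells; Read-out basis: percent inhibition of ATP-evoked calcium rise, normalized to controls; Benchmarks: ATP and no-ATP DMSO wells; Compound dosing: single nominal dose of 5.6 µM per compound; Signal: Fluo-8 calcium dye fluorescence; Also added: ATP as calcium-mobilizing challenge; Repeats: singlicate.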
GalR3 antagonist: antagonists of human GalR3 | O60755 | HEK293 GalR3-CNG cAMP membrane potential fluorescence; galR3 body fused to GalR1 C-terminus | inhibition, % at 3 µM | 360,000 compounds, 0.44% hits | AID 651719;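 active = inhibition above the screen-wide average plus 3 SD, cut at about 13% in these data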;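 note: forskolin and galanin both at EC90 stimulate the cells; cAMP rise reported by CNG channel membrane potential dye signal; 0% = forskolin plus galanin with DMSO and 100% = forskolin alone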
TAAR1 agonist: human TAAR1 agonism | activation, % at 3 µM | AID 624467 | CHO RD-HGA16 TAAR1, Fluo-8 calcium fluorescence; vehicle wells 0%, saturating PEA agonist 100% | 360,000 compounds, 0.99% hits | Q96RJ0;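 active = activation above the mean activation of all test compounds in the run plus 3 SD, cut at about 38% in these data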
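Assay system: CHO-derived RD-HGA16 cells with stable Gα16 and human TAAR1; timing: 17-24 h seeding, 75 min 37 °C dye, 30 min RT; read-out: % activation from peak over basal fluorescence ratio, DMSO-to-PEA scaled; measured by: kinetic Fluo-8 calcium fluorescence; benchmarks: low control DMSO, high control PEA (EC100); doses: 3 µM single concentration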
OX1R antag-2: human HCRTR1 antagonism; inhibition, % at 5 µM; CHO/OX1R cells, Fluo-8 calcium fluorescence, orexin A; O43613; 330,000 compounds, 0.43% hits;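 active = inhibition above its plate's threshold, mean inhibition of all tested compounds on the plate plus 3 SD, cut at about 37% in these data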;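 note: 0% = orexin A challenge wells and 100% = SB-334867-A antagonist wells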
Starred values were filed as active, the others as inactive.

How did O=C1c2ccccc2-c2nnc(-c3ccc(F)cc3)cc21 do in these assays?
OX1R antag-1: 8; TAAR1 antagonist: 3; CHO parental Ca: -3; GalR3 antagonist: -3; TAAR1 agonist: 7; OX1R antag-2: 12

How did CN(Cc1ccccc1)C(=O)Cn1c(=O)oc2cc(S(=O)(=O)N3CCCC3)ccc21 do in these assays?
OX1R antag-1: 14; TAAR1 antagonist: 6; CHO parental Ca: -8; GalR3 antagonist: -3; TAAR1 agonist: 1; OX1R antag-2: -14

Results for CN1/C(=C\C(=O)COC(=O)c2ccc(O)cc2)C(C)(C)c2ccccc21 ?
OX1R antag-1: 29; TAAR1 antagonist: 34; CHO parental Ca: 54*; GalR3 antagonist: -4; TAAR1 agonist: 6; OX1R antag-2: 47*

What do the screens show for `CN(CCc1ccccc1)C(CCc1ccccc1)C(=O)Nc1ccc2c(c1)OCCO2` (stereo not drawn)?
TAAR1 antagonist: -9; GalR3 antagonist: -5; TAAR1 agonist: 11

How did Cc1cccc(CNC(=O)C2CCC(=O)N(CCCc3ccccc3)C2)c1 (stereo not drawn) do in these assays?
TAAR1 antagonist: -7; GalR3 antagonist: -4; TAAR1 agonist: 0

What do the screens show for `CC1(C(=O)NS(=O)(=O)c2ccc(Cl)s2)CCN1C(=O)Cc1ccc(-c2ccccc2)cc1` (stereo not drawn)?
TAAR1 antagonist: 0; GalR3 antagonist: -7; TAAR1 agonist: -1

What do the screens show for `O=C(Cc1coc2ccc3ccccc3c12)NCc1ccccc1`?
OX1R antag-1: 27; TAAR1 antagonist: -1; CHO parental Ca: -16; GalR3 antagonist: -8; TAAR1 agonist: 7; OX1R antag-2: -14

What do the screens show for `O=c1[nH]c2ccc(NC(=S)Nc3ccc(Cl)cc3Cl)cc2[nH]1`?
OX1R antag-1: 11; TAAR1 antagonist: 9; CHO parental Ca: -3; GalR3 antagonist: -4; TAAR1 agonist: 3; OX1R antag-2: -8

How did Cc1ccc(C(=O)N/C(=C\c2ccc(-c3cccc([N+](=O)[O-])c3)o2)C(=O)NC(C)(C)C)cc1 do in these assays?
OX1R antag-1: 74*; TAAR1 antagonist: 31; CHO parental Ca: -17; GalR3 antagonist: 4; TAAR1 agonist: 7; OX1R antag-2: 1

Results for Cc1ccc2c(c1)c(C)c(C)n2CC(O)Cn1nnc2ccccc21 (stereo not drawn) ?
OX1R antag-1: 63*; TAAR1 antagonist: -8; CHO parental Ca: -22; GalR3 antagonist: -4; TAAR1 agonist: 3; OX1R antag-2: -22

How did C[C@@H]1NC(=O)c2cc([N+](=O)[O-])cc(I)c2NCCCC[C@@H](C(N)=O)NC(=O)[C@H](CCC(=O)O)NC1=O do in these assays?
OX1R antag-1: 53; CHO parental Ca: 2; OX1R antag-2: -11

How did O=C(/C=C/c1cccs1)N1CCC2(CC1)Oc1ccc(Cl)cc1C(=O)C21CC(c2cccnc2)=NO1 (stereo not drawn) do in these assays?
OX1R antag-1: 38; TAAR1 antagonist: 53*; CHO parental Ca: -4; GalR3 antagonist: -3; TAAR1 agonist: 20; OX1R antag-2: -2

Results for C[C@@H](O)CNC(=O)c1[nH]cnc1C(=O)Nc1ccc(CNC(=O)OC(C)(C)C)cc1 ?
TAAR1 antagonist: 49*; GalR3 antagonist: -1; TAAR1 agonist: 8

How did CCCCCCCCCCCCCCCC[n+]1cccc2ccccc21 do in these assays?
OX1R antag-1: 30; TAAR1 antagonist: 20; CHO parental Ca: 89*; GalR3 antagonist: -3; TAAR1 agonist: 35; OX1R antag-2: 63*

Results for Cc1nn(-c2ccccc2)c(C)c1NC(=O)COC(=O)c1cc(Br)ccc1O ?
OX1R antag-1: 39; TAAR1 antagonist: 61*; CHO parental Ca: -2; GalR3 antagonist: -4; TAAR1 agonist: 18; OX1R antag-2: -4

What do the screens show for `COc1ccccc1CC(=O)Nc1cccc(C(=O)Nc2nccs2)c1`?
OX1R antag-1: 49*; TAAR1 antagonist: 24; CHO parental Ca: -16; GalR3 antagonist: -3; TAAR1 agonist: 7; OX1R antag-2: -12

How did O=C(N/N=C/c1ccc([N+](=O)[O-])s1)c1ccncc1 do in these assays?
OX1R antag-1: 72*; CHO parental Ca: -4; OX1R antag-2: -4

How did Cc1cc2nc3c(=O)n(CCc4ccccc4)c(=O)[nH]c3nc2cc1N do in these assays?
OX1R antag-1: 16; TAAR1 antagonist: 43; CHO parental Ca: 30; GalR3 antagonist: 1; TAAR1 agonist: 39*; OX1R antag-2: 18

Screening results (PubChem BioAssay)
